In ChEMBL document CHEMBL1773052, “3-Trifluoromethylquinoxaline N,N'-dioxides as anti-trypanosomatid agents. Identification of optimal anti-T. cruzi agents and mechanism of action studies” (J Med Chem, 2011):
Calls of active or inactive are those of the source. No cut-off for these calls is given here.

How the values were obtained:
[1] = system: Trypanosoma cruzi; assay: Antitrypanosomal activity against Trypanosoma cruzi CL Brener clone epimastigotes assessed as cell death after 2 days by MTT assay; type: functional; details: 48 h, read-out: ID50 (the source's name)
In short: (§1)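 Parasites in exponential growth, in BHI-tryptose + 5% FBS for T. cruzi or RPMI + 5% FBS for L. braziliensis, 28 °C, 24-well plates. Compounds in DMSO; miltefosine in ethanol. 2-day exposure, two PBS-glucose (5.5 mM) washes, then MTT 0.4 mg/mL for 4 h at 28 °C. SDS-isopropanol lysis, OD read. Triplicates, six growth controls.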

[2] = Selectivity index, ratio of ID50 for mouse J774 cells to ID50 for Trypanosoma cruzi Tulahuen 2 epimastigotes; type: toxicity, cell-based; details: J774 cells versus Trypanosoma cruzi Tulahuen 2 epimastigotes, read-out: Selectivity Index
[3] = system: Trypanosoma cruzi; assay: Inhibition of mitochondrial dehydrogenase activity in Trypanosoma cruzi Y epimastigotes at 20 uM up to 120 mins by MTT assay
In short: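 Y-strain epimastigotes, 10⁶ per well in 500 μL medium, treated with 20 μM compound at 28 °C, untreated wells as time-matched controls. At each time point cells counted, then MTT (50 μL of 5 mg/mL in PBS) added for 4 h. Stopped with acidic isopropanol, A570 read. Activity given as percent of untreated control.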

[4] = system: Trypanosoma cruzi; assay: Antitrypanosomal activity against Trypanosoma cruzi Tulahuen 2 epimastigotes assessed as growth inhibition at 25 uM after 5 days relative to control; type: functional; details: Tulahuen 2, 120 h, read-out: GI
In short: (§2)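 Epimastigotes grown axenically at 28 °C in BHI-tryptose + 5% FBS; a 10-day stationary culture was inoculated to 1 × 10⁶ cells/mL. Drug added from DMSO stock, final DMSO ≤0.4%, vehicle control. A600 read daily. PGI on day 5 corrects for day-0 absorbance, relative to control. […] Three independent experiments.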

[5] = system: Trypanosoma cruzi; assay: Antitrypanosomal activity against Trypanosoma cruzi Colombiana epimastigotes assessed as cell death after 2 days by MTT assay; type: functional; details: 48 h, read-out: ID50 (the source's name); in short: as §1
[6] = system: Trypanosoma cruzi; assay: Antitrypanosomal activity against Trypanosoma cruzi Tulahuen 2 epimastigotes assessed as growth inhibition after 5 days; type: functional; details: Tulahuen 2, 120 h, read-out: ID50; in short: as §2
[7] = system: Trypanosoma cruzi; assay: Antitrypanosomal activity against Trypanosoma cruzi Y epimastigotes assessed as cell death after 2 days by MTT assay; type: functional; details: 48 h, read-out: ID50 (the source's name); in short: as §1
[8] = system: Leishmania braziliensis; assay: Antileishmanial activity against Leishmania braziliensis MHOM/BR/00/LTB300 promastigotes assessed as cell death after 2 days by MTT assay; type: functional; details: MHOM/BR/00/LTB300, 48 h, read-out: ID50 (the source's name); in short: as §1
[9] = system: Trypanosoma cruzi; assay: Antitrypanosomal activity against Trypanosoma cruzi Colombiana epimastigotes assessed as cell death at 25 uM after 2 days by MTT assay relative to control; type: functional
In short: (§3)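 Epimastigotes of each strain taken in exponential growth in BHI-tryptose with 5% FBS, 1 mL per well. Compounds added from DMSO and kept 2 days at 28 °C. Cells washed twice and resuspended in PBS-glucose (5.5 mM), then given 0.4 mg/mL MTT for 4 h at 28 °C. Lysis in SDS-isopropanol, OD read. Triplicate wells, six growth controls. PCyt taken against control, corrected for medium-only wells.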

[10] = system: Trypanosoma cruzi; assay: Antitrypanosomal activity against Trypanosoma cruzi Y epimastigotes assessed as cell death at 25 uM after 2 days by MTT assay relative to control; type: functional; in short: as §3
[11] = system: Trypanosoma cruzi; assay: Inhibition of mitochondrial dehydrogenase activity in Trypanosoma cruzi Y epimastigotes assessed as reduction of succinate excretion […] by NMR analysis
[12] = system: Trypanosoma cruzi; assay: Antitrypanosomal activity against Trypanosoma cruzi CL Brener clone epimastigotes assessed as cell death at 25 uM after 2 days by MTT assay relative to control; type: functional; in short: as §3
[13] = system: Trypanosoma cruzi; assay: Inhibition of mitochondrial dehydrogenase activity in Trypanosoma cruzi Y epimastigotes assessed as reduction of acetate excretion at 5 uM […] by NMR analysis
In short: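 Y-strain epimastigotes treated 2 days with 5 μM compound, 5 mL then centrifuged at 1500g for 10 min at 4 °C. Parasite-free supernatant stored at −20 °C. Before NMR, 0.3 mL supernatant mixed with 0.1 mL DMF (10 mM, internal standard) and 0.1 mL D₂O. Excreted metabolites compared with parasite-free medium control, expressed relative to DMF. Three experiments.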

[14] = Cytotoxicity against mouse J774 cells; type: cell-based; details: read-out: ID50 (the source's name)
[15] = system: Trypanosoma cruzi; assay: Antitrypanosomal activity against Trypanosoma cruzi CL Brener clone trypomastigotes in parasite infected BALB/c mouse blood assessed as parasite lysis at 250 ug/ml after 24 hrs relative to control; type: functional
In short: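 Blood from BALB/c mice 7 days post-infection, taken by cardiac puncture into 3.8% sodium citrate (7:3). Compounds dissolved in DMSO, diluted in PBS to 100 or 250 μg/mL. 10 μL mixed with 100 μL infected blood (~10⁶ parasites/mL), in triplicate. Shaken 10 min at RT, held 4 °C for 24 h. Parasites counted by microscopy; gentian violet 250 μg/mL as standard.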

Row | Structure (SMILES) | IC50 [1] [µM] | selectivity ratio [2] | inhibition [3] | inhibition of growth at 25 µM [4] [%] | IC50 [5] [µM] | IC50 [6] [µM] | IC50 [7] [µM] | IC50 [8] [µM] | Activity [9] [%] | Activity [10] [%] | inhibition [11] | Activity [12] [%] | inhibition [13] | CC50 [14] [µM] | Activity [15] [%]
1 | CC1CS(=O)(=O)CCN1/N=C/c1ccc([N+](=O)[O-])o1 (stereo unspecified) [NIFURTIMOX] | 4.9 | 41 | inactive | 100 | 3.4 | 7.7 | 9.7 |  |  |  |  |  |  |  | 
2 | CCCCCCCCCCCCCCCCOP(=O)([O-])OCC[N+](C)(C)C [MILTEFOSINE] |  |  |  |  |  |  |  | 9 |  |  |  |  |  |  | 
3 | Cc1c(Sc2ccccc2)[n+]([O-])c2cc(Cl)c(Cl)cc2[n+]1[O-] | < 1 |  | Active | 93 | 1.7 | 6.5 | 2.9 | 1.4 | 100 | 100 | Active | 98 | Active |  | 
4 | O=C(c1c(C(F)(F)F)[n+]([O-])c2ccccc2[n+]1[O-])N1CCN(c2ccccc2)CC1 |  | 12.5 |  | 100 |  | 0.76 |  |  |  |  |  |  |  | 9.51 | 
5 | Cc1c(C(=O)c2ccccc2)[n+]([O-])c2cc(F)c(F)cc2[n+]1[O-] | 16.2 |  |  | 92 | 4.5 | 4.2 | 18.3 | 20.4 | 98 | 89 |  | 92 |  |  | 
6 | CC(=O)c1c(C(F)(F)F)[n+]([O-])c2ccccc2[n+]1[O-] |  | 2.8 |  | 100 |  | 3 |  |  |  |  |  |  |  | 8.55 | 
7 | O=C(c1ccco1)c1c(C(F)(F)F)[n+]([O-])c2ccccc2[n+]1[O-] |  | 3 |  | 100 |  | 2.4 |  |  |  |  |  |  |  | 7.13 | 
8 | O=C(c1ccccc1)c1c(C(F)(F)F)[n+]([O-])c2ccccc2[n+]1[O-] | 3.1 |  | Active | 100 |  | 0.9 | 4 | 1 | 100 | 100 |  | 97 |  |  | 
9 | CCOC(=O)c1c(-c2ccccc2)[n+]([O-])c2cc(Cl)c(Cl)cc2[n+]1[O-] | 16.4 |  |  | 99 |  | 11.3 | 7.1 | 3 | 100 | 100 |  | 94 |  |  | 
10 | Cc1c(C(=O)Nc2ccccc2)[n+]([O-])c2ccccc2[n+]1[O-] |  |  |  | 10 |  |  |  | > 50 | 24 | 0 |  | 32 |  |  | 
11 | O=C(c1cccc2ccccc12)c1c(C(F)(F)F)[n+]([O-])c2ccccc2[n+]1[O-] |  | 5.5 |  | 100 |  | 1.4 |  |  |  |  |  |  |  | 7.92 | 
12 | CN(C)c1ccc(C(=C2C=CC(=[N+](C)C)C=C2)c2ccc(N(C)C)cc2)cc1.[Cl-] [GENTIAN VIOLET] |  |  |  |  |  |  |  |  |  |  |  |  |  |  | 100
13 | O=C(c1ccc(Cl)cc1)c1c(C(F)(F)F)[n+]([O-])c2ccccc2[n+]1[O-] |  | 5.3 |  | 100 |  | 1.6 |  |  |  |  |  |  |  | 8.5 | 
14 | COC(=O)c1c(C)[n+]([O-])c2ccccc2[n+]1[O-] |  |  |  | 24 |  |  |  | > 50 | 60 | 0 |  | 59 |  |  | 
15 | CC(C)(C)C(=O)c1c(C(F)(F)F)[n+]([O-])c2cc(F)c(F)cc2[n+]1[O-] |  | < 0.6 |  | 100 |  | 4.9 |  |  |  |  |  |  |  | 16.2 | 
